≈ marks a conversion by molar mass, not a printed value.
Assays:
[1] = system: Mycobacterium tuberculosis; experiment: Antimycobacterial activity against Mycobacterium tuberculosis H37Rv by radiorespirometric bioassay; type: functional
In short: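 Radiorespirometric bioassay giving MIC against strain H37Rv, run essentially per earlier reports; M. tuberculosis experiments usually completed in 10 days.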

[2] = system: Mycobacterium avium; experiment: Antimycobacterial activity against Mycobacterium avium by radiorespirometric bioassay; type: functional
In short: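 MIC determined in a radiorespirometric bioassay run essentially per earlier reports; M. avium experiments usually completed within 5 days.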

| SMILES | MIC [1] [µg/mL] | MIC [2] [µg/mL] |
| --- | --- | --- |
| C=C1CC[C@H]2C(=C)CC[C@@]3(O)C(=C)C(=O)O[C@@H]3[C@@H]12 | > 128 |  |
| C=C1C(=O)O[C@@H]2[C@@H]3[C@@H](CC[C@]34CO4)[C@@]3(CC[C@@H]12)CO3 | 128 (≈ 488 µM) |  |
| C=C1C(=O)O[C@@H]2[C@@H]3[C@@H](CC[C@]34CO4)C(=C)CC[C@@H]12 | 32 (≈ 130 µM) |  |
| C=C1C(=O)O[C@@H]2[C@@H]3[C@@H](CC[C@@]34CO4)[C@]3(CC[C@@H]12)CO3 | 64 (≈ 244 µM) |  |
| C=C1C(=O)O[C@@H]2[C@@H]3[C@@H](CC[C@]34CO4)[C@]3(CC[C@@H]12)CO3 | 128 (≈ 488 µM) |  |
| C=C1CC[C@@H]2[C@H]1[C@H]1OC(=O)C(=C)[C@@H]1CC[C@]21CO1 [DEHYDROCOSTUS LACTONE,10ALPHA(14)EPOXIDE] | 64 (≈ 260 µM) |  |
| C=C1CC[C@@H]2[C@H]1[C@H]1OC(=O)C(=C)[C@@H]1CC[C@@]21CO1 [DEHYDROCOSTUS LACTONE,10BETA(14)EPOXIDE] | 32 (≈ 130 µM) |  |
| C=C1CC[C@H]2C(=C)CC[C@H]3C(=C)C(=O)O[C@@H]3[C@@H]12 [DEHYDROCOSTUSLACTONE] | 2 (≈ 8.68 µM) | 16 (≈ 69.5 µM) |
| C=C1[C@@H]2[C@H]3OC(=O)C(=C)[C@@H]3CCC(=C)[C@@H]2C[C@H]1O [ISOZALUZANIN C] | > 128 |  |
| C=C1C(=O)O[C@H]2[C@H]1CCC(C)=C1CC[C@@](C)(O)[C@@H]12 [MICHELIOLIDE] | 50 (≈ 201 µM) |  |
| C=C1C(=O)O[C@H]2[C@H]1[C@@H](O)[C@H](OC(=O)/C(C)=C\C)C(C)=C1C(=O)C=C(C)[C@@]12O [PUMILIN] | 128 (≈ 342 µM) | 128 (≈ 342 µM) |
